Data: ChEMBL document CHEMBL1909541, “Hantzsch reaction: synthesis and characterization of some new 1,4-dihydropyridine derivatives as potent antimicrobial and antioxidant agents” (Eur J Med Chem, 2011)

Columns and labels:
Type in all cases: functional
[1] = system: Radical scavenging activity; test: Antioxidant activity assessed as DPPH free radical scavenging activity at 100 uM after 30 mins
Summary of the method: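 Sample brought to 1 mL with MeOH and mixed with 3 mL fresh 0.1 mM DPPH. Kept 30 min in the dark, then absorbance read at 517 nm. A DPPH control without sample was included. Scavenging (%) = [(Abs control − Abs sample)/Abs control] × 100.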

Escherichia coli [2] = test: Antibacterial activity against Escherichia coli ATCC 25922 at 0.25 mg/mL after 24 hrs by agar-well diffusion method; details: ATCC 25922, 24 h, read-out: IZ
Summary of the method: (§1)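 Well diffusion on Mueller-Hinton agar seeded with 24 h old cultures. Test compounds dissolved in DMSO at 1, 0.5 and 0.25 mg/mL. 6 mm wells were punched with a sterile cork borer, test solutions added, and plates incubated 24 h at 37 °C.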

Staphylococcus aureus [3] = test: Antibacterial activity against Staphylococcus aureus ATCC 25923 at 0.25 mg/mL after 24 hrs by agar-well diffusion method; details: ATCC 25923, 24 h, read-out: IZ; summary of the method: as §1
Escherichia coli [4] = test: Antibacterial activity against Escherichia coli ATCC 25922 at 1 mg/mL after 24 hrs by agar-well diffusion method; details: ATCC 25922, 24 h, read-out: IZ; summary of the method: as §1
Escherichia coli [5] = test: Antibacterial activity against Escherichia coli ATCC 25922 at 0.5 mg/mL after 24 hrs by agar-well diffusion method; details: ATCC 25922, 24 h, read-out: IZ; summary of the method: as §1
[6] = Antifungal activity against Chrysosporium keratinophilum MTCC 2827 at 0.25 mg/mL after 72 hrs by agar-well diffusion method
Summary of the method: (§2)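 Fungal spore suspensions made in normal saline were spread onto agar adjusted to pH 5.7, then dried 1 h at 37 °C. Wells were cut and loaded with test compounds in DMSO at different concentrations, with a DMSO control. Plates run in triplicate at 25 °C for 72 h. Read-out was inhibition zone diameter.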

Pseudomonas aeruginosa [7] = test: Antibacterial activity against Pseudomonas aeruginosa ATCC 27853 at 0.25 mg/mL after 24 hrs by agar-well diffusion method; details: ATCC 27853, 24 h, read-out: IZ; summary of the method: as §1
Candida albicans [8] = test: Antifungal activity against Candida albicans MTCC 3017 at 1 mg/mL after 72 hrs by agar-well diffusion method; details: MTCC 3017, 72 h, read-out: DIZ; summary of the method: as §2
Aspergillus flavus [9] = test: Antifungal activity against Aspergillus flavus MTCC 3306 at 1 mg/mL after 72 hrs by agar-well diffusion method; details: MTCC 3306, 72 h, read-out: DIZ; summary of the method: as §2
Aspergillus flavus [10] = test: Antifungal activity against Aspergillus flavus MTCC 3306 at 0.5 mg/mL after 72 hrs by agar-well diffusion method; details: MTCC 3306, 72 h, read-out: DIZ; summary of the method: as §2
Pseudomonas aeruginosa [11] = test: Antibacterial activity against Pseudomonas aeruginosa ATCC 27853 at 0.5 mg/mL after 24 hrs by agar-well diffusion method; details: ATCC 27853, 24 h, read-out: IZ; summary of the method: as §1
Candida albicans [12] = test: Antifungal activity against Candida albicans MTCC 3017 at 0.25 mg/mL after 72 hrs by agar-well diffusion method; details: MTCC 3017, 72 h, read-out: DIZ; summary of the method: as §2
Aspergillus flavus [13] = test: Antifungal activity against Aspergillus flavus MTCC 3306 at 0.25 mg/mL after 72 hrs by agar-well diffusion method; details: MTCC 3306, 72 h, read-out: DIZ; summary of the method: as §2
Pseudomonas aeruginosa [14] = test: Antibacterial activity against Pseudomonas aeruginosa ATCC 27853 at 1 mg/mL after 24 hrs by agar-well diffusion method; details: ATCC 27853, 24 h, read-out: IZ; summary of the method: as §1
[15] = Antifungal activity against Chrysosporium keratinophilum MTCC 2827 at 1 mg/mL after 72 hrs by agar-well diffusion method; summary of the method: as §2
Candida albicans [16] = test: Antifungal activity against Candida albicans MTCC 3017 at 0.5 mg/mL after 72 hrs by agar-well diffusion method; details: MTCC 3017, 72 h, read-out: DIZ; summary of the method: as §2
[17] = Antifungal activity against Chrysosporium keratinophilum MTCC 2827 at 0.5 mg/mL after 72 hrs by agar-well diffusion method; summary of the method: as §2
Staphylococcus aureus [18] = test: Antibacterial activity against Staphylococcus aureus ATCC 25923 at 0.5 mg/mL after 24 hrs by agar-well diffusion method; details: ATCC 25923, 24 h, read-out: IZ; summary of the method: as §1
Staphylococcus aureus [19] = test: Antibacterial activity against Staphylococcus aureus ATCC 25923 at 1 mg/mL after 24 hrs by agar-well diffusion method; details: ATCC 25923, 24 h, read-out: IZ; summary of the method: as §1

Structure (SMILES) | Activity [1] [%] | zone of inhibition at 250 µg/mL (Escherichia coli [2]) [mm] | zone of inhibition at 250 µg/mL (Staphylococcus aureus [3]) [mm] | zone of inhibition at 1000 µg/mL (Escherichia coli [4]) [mm] | zone of inhibition at 500 µg/mL (Escherichia coli [5]) [mm] | inhibition zone (IZ) [6] [mm] | zone of inhibition at 250 µg/mL (Pseudomonas aeruginosa [7]) [mm] | zone of inhibition at 1000 µg/mL (Candida albicans [8]) [mm] | zone of inhibition at 1000 µg/mL (Aspergillus flavus [9]) [mm] | zone of inhibition at 500 µg/mL (Aspergillus flavus [10]) [mm] | zone of inhibition at 500 µg/mL (Pseudomonas aeruginosa [11]) [mm] | zone of inhibition at 250 µg/mL (Candida albicans [12]) [mm] | zone of inhibition at 250 µg/mL (Aspergillus flavus [13]) [mm] | zone of inhibition at 1000 µg/mL (Pseudomonas aeruginosa [14]) [mm] | inhibition zone (IZ) [15] [mm] | zone of inhibition at 500 µg/mL (Candida albicans [16]) [mm] | inhibition zone (IZ) [17] [mm] | zone of inhibition at 500 µg/mL (Staphylococcus aureus [18]) [mm] | zone of inhibition at 1000 µg/mL (Staphylococcus aureus [19]) [mm]
Cc1cc(C(C)(C)C)c(O)c(C(C)(C)C)c1 | 72.4 | – | – | – | – | – | – | – | – | – | – | – | – | – | – | – | – | – | –
COC(=O)C1=C(C)NC(C)=C(C(=O)OC)C1c1c[nH]nc1-c1ccc(OC)cc1 | 30.2 | 2 | 2 | 7 | 4 | 0 | 2 | 0 | 0 | 0 | 4 | 0 | 0 | 7 | 0 | 0 | 0 | 4 | 6
COC(=O)C1=C(C)NC(C)=C(C(=O)OC)C1c1c[nH]nc1-c1ccc(Cl)cc1Cl | 35.2 | 2 | 2 | 6 | 3 | 0 | 2 | 3 | 3 | 2 | 4 | 0 | 0 | 8 | 5 | 0 | 1 | 3 | 6
COC(=O)C1=C(C)NC(C)=C(C(=O)OC)C1c1c[nH]nc1-c1ccc(-c2ccccc2)cc1 | 25.3 | 8 | 5 | 13 | 10 | 0 | 7 | 0 | 5 | 4 | 8 | 0 | 2 | 10 | 3 | 0 | 2 | 7 | 9
OC(Cn1cncn1)(Cn1cncn1)c1ccc(F)cc1F [FLUCONAZOLE] | – | – | – | – | – | 14 | – | 22 | 13 | 11 | – | 20 | 10 | – | 17 | 21 | 15 | – | –
CCOC(=O)C1=C(C)NC(C)=C(C(=O)OCC)C1c1c[nH]nc1-c1ccc(Cl)cc1Cl | 29.2 | 2 | 5 | 6 | 4 | 1 | 7 | 4 | 3 | 2 | 9 | 1 | 2 | 12 | 4 | 1 | 2 | 7 | 11
COC(=O)C1=C(C)NC(C)=C(C(=O)OC)C1c1c[nH]nc1-c1ccc(SC)cc1 | 32.2 | 1 | 2 | 4 | 2 | 0 | 3 | 0 | 0 | 0 | 4 | 0 | 0 | 6 | 0 | 0 | 0 | 3 | 6
COC(=O)C1=C(C)NC(C)=C(C(=O)OC)C1c1c[nH]nc1-c1cc(Cl)sc1Cl | 30.3 | 5 | 4 | 10 | 7 | 1 | 1 | 3 | 3 | 2 | 3 | 0 | 0 | 7 | 4 | 2 | 2 | 8 | 10
CCOC(=O)C1=C(C)NC(C)=C(C(=O)OCC)C1c1c[nH]nc1-c1ccc(OC)cc1 | 30.3 | 5 | 6 | 12 | 8 | 0 | 5 | 3 | 2 | 1 | 7 | 2 | 0 | 10 | 3 | 1 | 2 | 8 | 13
CN[C@@H]1[C@H](O[C@H]2[C@H](O[C@H]3[C@H](O)[C@@H](O)[C@H](N=C(N)N)[C@@H](O)[C@@H]3N=C(N)N)O[C@@H](C)[C@]2(O)C=O)O[C@@H](CO)[C@H](O)[C@H]1O [STREPTOMYCIN] | – | 8 | 9 | 16 | 10 | – | 11 | – | – | – | 13 | – | – | 16 | – | – | – | 10 | 15
CCOC(=O)C1=C(C)NC(C)=C(C(=O)OCC)C1c1c[nH]nc1-c1cc(Cl)sc1Cl | 32 | 8 | 8 | 16 | 10 | 2 | 10 | 5 | 4 | 3 | 12 | 2 | 3 | 15 | 5 | 2 | 2 | 9 | 13
COC(=O)C1=C(C)NC(C)=C(C(=O)OC)C1c1c[nH]nc1-c1ccc(Cl)cc1 | 29.4 | 5 | 3 | 10 | 8 | 2 | 4 | 3 | 6 | 3 | 7 | 0 | 1 | 9 | 5 | 1 | 4 | 6 | 8
